Among the data in the RNAGym collection of RNA variant scans (doi:10.1038/nmeth.2970) are Kd values, retold here.

What is called Kd is the constant that tells how readily two partners part at equilibrium.

The chains are these.
B1: GFP aptamer (parent)
chain: GCUUCUGGACUGCGAUGGGAGCACGAAACGUCGUGGCGCAAUUGGGUGGGGAAAGUCCUUAAAAGAGGGCCACCACAGAAGC

In the data set the parent is B1. Description: HiTS-RAP. To be noted: with EGFP. A digest of the protocol:
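Aptamer DNA templates carrying a T7 promoter and ter site were sequenced on an Illumina GAIIx flowcell, then transcribed in situ by T7 RNA polymerase and halted by GST-Tus (30 minutes, 37°C). Clusters were imaged after 30-minute room-temperature equilibration with EGFP-mOrange at 0.04 nM to 625 nM in fivefold steps. Intensities were decay-corrected, normalised to sequencing intensity and averaged per sequence. Kd came from weighted Hill fits per lane, geometrically averaged over three lanes, with non-rising sequences set to 125 nM.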
GCUUCUGGACUGCGAUGGGAGCACGAAACGUCGUGGCGCAACUGGGUGGGGAAAGUCCUUAAAAGAGGGCCACUACAGAAGC [U42C C74U]: the Kd amounted to 1.05 nM.

As to GCUUCUGGACUGCGAUGGGAGCACGAAACGUCGUGGCGCAAUUGUGUGGGGAAAGUCCUUAAAAGAGGGCCACCACAGAAGC [G45U], the Kd stood at 22.7 nM. To GCUUCUGGACUGCGAUGGGAGCACGAAACGUCGUGGCGCAAUUGAGUGGGGAAAGUCCUUAAAAGAGGGCCACCACAGAAGC [G45A] belongs 28.2 nM; to GCUUCUGGACUGCGAUGGGAGCACGAAACGUCGUGGCGCAAUUGCGUGGGGAAAGUCCUUAAAAGAGGGCCACCACAGAAGC [G45C], 178 nM.

With GCUUCUGGACUGCGAUGGGAGCACGAAACGUCGUGGCGCAAUUGGGAGGGGAAAGUCCUUAAAAGAGGGCCACCACAGAAGC [U47A], the Kd stood at 8.14 nM. In the case of GCUUCUGGACUGCGAUGGGAGCACGAAACGUCGUGGCGCAAUUGGGGGGGGAAAGUCCUUAAAAGAGGGCCACCACAGAAGC [U47G], the Kd stood at 5.28 nM.

Consider GCUUCUGGACUGCGAUGGGAGCACGAAACGUCGUGGCGCAAUUGGGCGGGGAAAGUCCUUAAAAGAGGGCCACCACAGAAGC [U47C], for which the Kd stood at 8.1 nM. To GCUUCUGGACUGCGAUGGGAGCACGAAACGUCGUGGCGCAAUUGGAUGGGGAAAGUCCUUAAAAGAGGGCCACCACAGAAGC [G46A] belongs 18.7 nM.

In the case of GCUUCUGGACUGCGAUGGGAGCACGAAACGUCGUGGCGCAAUUGGCUGGGGAAAGUCCUUAAAAGAGGGCCACCACAGAAGC [G46C], the Kd stood at 58.8 nM. The result for GCUUCUGGACUGCGAUGGGAGCACGAAACGUCGUGGCGCAAUUGGUUGGGGAAAGUCCUUAAAAGAGGGCCACCACAGAAGC [G46U] reads 29.2 nM; that for GCUUCUGGACUGCGAUGGGAGCACGAAACGUCGUGGCGCAAUUGGGUGGGGAAAGUCCCUAAAAGAGGGCCACCACGGAAGC [U59C A77G], 0.842 nM. For the variant GCUUCUGGACUGCGAUGGGAGCACGAAACGUCGUGGCGCAAGUGGGUGGGGAAAGUCCUUAAAAGAGGGCCACCACAGAAGC [U42G], the Kd was found to be 7.09 nM. The result for GCUUCUGGACUGCGAUGGGAGCACGAAACGUCGUGGCGCAAUUGGGUGGGUAAAGUCCUUAAAAGAGGGCCACCACAGAAGC [G51U] reads 28.8 nM. The result for GCUUCUGGACUGCGAUGGGAGCACGAAACGUCGUGGCGCAAUUGGGUGGGCAAAGUCCUUAAAAGAGGGCCACCACAGAAGC [G51C] reads ≥ 125 nM; that for GCUUCUGGACUGCGAUGGGAGCACGAAACGUCGUGGCGCAAUUGGGUGGGAAAAGUCCUUAAAAGAGGGCCACCACAGAAGC [G51A], 8.55 nM; that for GCUUCUGGACUGCGAUGGGAGCACGAAACGUCGUGGCGCAAUUGGGUGGGGAAAGGCCUUAAAAGAGGGCCACCACAGAAGC [U56G], 3.15 nM. To GCUUCUGGACUGCGAUGGGAGCACGAAACGUCGUGGCGCAAUUGGGUGGGGAAAGCCCUUAAAAGAGGGCCACCACAGAAGC [U56C] belongs ≥ 125 nM.

GCUUCUGGACUGCGAUGGGAGCACGAAACGUCGUGGCGCAAUUGGGUGGGGAAAGACCUUAAAAGAGGGCCACCACAGAAGC [U56A]: the equilibrium dissociation constant (Kd) is ≥ 125 nM. The result for GCUUCUGGACUGCGAUGGGAGCACGAAACGUCGUGGCGCAAUUGGGUGGGGAAAGUGCUUAAAAGAGGGCCACCACAGAAGC [C57G] reads ≥ 125 nM; that for GCUUCUGGACUGCGAUGGGAGCACGAAACGUCGUGGCGCAAUUGGGUGGGGAAAGUUCUUAAAAGAGGGCCACCACAGAAGC [C57U], ≥ 125 nM.

On to GCUUCUGGACUGCGAUGGGAGCACGAAACGUCGUGGCGCAAUUGGGUGGGGAAAGUACUUAAAAGAGGGCCACCACAGAAGC [C57A], for which the Kd was ≥ 125 nM. As to GCUUCUGGACUGCGAUGGGAGCACGAAACGUCGUGGCGCAAUUGGGUGGGGAGAGUCCUUAAAAGAGGGCCACCACAGAAGC [A53G], the Kd was 33.3 nM. To GCUUCUGGACUGCGAUGGGAGCACGAAACGUCGUGGCGCAAUUGGGUGGGGAUAGUCCUUAAAAGAGGGCCACCACAGAAGC [A53U] belongs 118 nM. For GCUUCUGGACUGCGAUGGGAGCACGAAACGUCGUGGCGCAAUUGGGUGGGGAAAGUCUUUAAAAGAGGGCCACCACAGAAGC [C58U], the Kd was 1.21 nM. The result for GCUUCUGGACUGCGAUGGGAGCACGAAACGUCGUGGCGCAAUUGGGUGGGGAAAGUCGUUAAAAGAGGGCCACCACAGAAGC [C58G] reads 29.1 nM. To GCUUCUGGACUGCGAUGGGAGCACGAAACGUCGUGGCGCAAUUGGGUGGGGCAAGUCCUUAAAAGAGGGCCACCACAGAAGC [A52C] belongs 43.6 nM; to GCUUCUGGACUGCGAUGGGAGCACGAAACGUCGUGGCGCAAUUGGGUGGGGGAAGUCCUUAAAAGAGGGCCACCACAGAAGC [A52G], 12.3 nM. The result for GCUUCUGGACUGCGAUGGGAGCACGAAACGUCGUGGCGCAAUUGGGUGGGGUAAGUCCUUAAAAGAGGGCCACCACAGAAGC [A52U] reads ≥ 125 nM; that for GCUUCUGGACUGCGAUGGGAGCACGAAACGUCGUGGCGCAAUAGGGUGGGGAAAGUCCUUAAAAGAGGGCCACCACAGAAGC [U43A], 5.22 nM; that for GCUUCUGGACUGCGAUGGGAGCACGAAACGUCGUGGCGCAAUCGGGUGGGGAAAGUCCUUAAAAGAGGGCCACCACAGAAGC [U43C], 4.76 nM. In the case of GCUUCUGGACUGCGAUGGGAGCACGAAACGUCGUGGCGCAAUGGGGUGGGGAAAGUCCUUAAAAGAGGGCCACCACAGAAGC [U43G], the Kd was 19.5 nM.

As for GCUUCUGGACUGCGAUGGGAGCACGAAACGUCGUGGCGCAAUUGGGUGGGGAACGUCCUUAAAAGAGGGCCACCACAGAAGC [A54C], the Kd is ≥ 125 nM. As for GCUUCUGGACUGCGAUGGGAGCACGAAACGUCGUGGCGCAAUUGGGUGGGGAAUGUCCUUAAAAGAGGGCCACCACAGAAGC [A54U], the equilibrium dissociation constant (Kd) was ≥ 125 nM.
